Source: PubChem BioAssay
ROMK primary: human ROMK K+ channel modulation, primary screen; AID 1918; B-score at 10 µM; Tet-inducible ROMK, thallium flux fluorescence; actives lie on both sides; 2% of 130,000 active;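 active = signal ratio slope over the read window, or its plate-corrected B-score, at least 3 SD from the plate mean, either direction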;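 also: B-score of the F/F0 ratio slope over 7 to 12 s after thallium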
14-3-3 Bad inh: disrupts binding of bovine 14-3-3 zeta to phospho-Bad peptide. P63103. TR-FRET 14-3-3zeta/Dy647-pBad peptide displacement, 1 h. inhibition, % at 21.7 µM. 0.71% of 220,000 active. AID 781;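 active = inhibition above about 70%, limit read from the data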
p47phox inh: p47phox (human) inhibition; 0.53% of 220,000 active; P14598; AID 1274; p47phox/p22phox peptide binding, fluorescence polarization, 2 h; inhibition, % at 24.7 µM;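 active = inhibition above about 30%, limit read from the data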
RBBP9 inhibitor: blocks human serine hydrolase RBBP9 | 0.2% of 220,000 active | inhibition, % at 7.94 µM | O75884 | AID 1515 | recombinant RBBP9, FP-Rh probe fluorescence polarization;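 active = inhibition above the campaign mean of all tested compounds plus 3 SD, cut at about 14% in these data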
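System: RBBP9 protein / Quantity: 2.5 µM RBBP9 dispensing solution, before mixing / Also added: Serine-hydrolase probe FP-Rh, 375 nM pre-mixing / Dosing: 7.94 µM single dose, 0.794% DMSO / Timing: enzyme-compound preincubation 30 min, then probe labeling 45 min, 25 °C / Signal: FP readout at 525/598 nm / Controls: DMSO-treated enzyme wells and wells lacking RBBP9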
WT yeast gro inh: growth inhibition of WT yeast, mitochondrial fusion screen. mitochondrial fusion phenotypic screen, WT strain. inhibition, % at 10 µM. 2.1% of 190,000 active. AID 1362; in the data active = inhibition above about 58%; tested in S. cerevisiae
Cl transport mod: modulates chloride dependent transport by human KCC2; Q9H2X9; KCC2 cells, thallium flux FluoZin-2 fluorescence; B-score of Tl+ flux slope (higher = more flux/activation; lower = inhibition) at 10 µM; 2.2% of 190,000 active; AID 1456;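 active = thallium flux slope and its plate-corrected score both differing from the plate sample mean at a set confidence after two filtering rounds, in either direction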;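 also: slope of fluorescence scaled to starting intensity during 10 to 20 s after thallium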
Target sequence (Q9H2X9 whole entry, looked up): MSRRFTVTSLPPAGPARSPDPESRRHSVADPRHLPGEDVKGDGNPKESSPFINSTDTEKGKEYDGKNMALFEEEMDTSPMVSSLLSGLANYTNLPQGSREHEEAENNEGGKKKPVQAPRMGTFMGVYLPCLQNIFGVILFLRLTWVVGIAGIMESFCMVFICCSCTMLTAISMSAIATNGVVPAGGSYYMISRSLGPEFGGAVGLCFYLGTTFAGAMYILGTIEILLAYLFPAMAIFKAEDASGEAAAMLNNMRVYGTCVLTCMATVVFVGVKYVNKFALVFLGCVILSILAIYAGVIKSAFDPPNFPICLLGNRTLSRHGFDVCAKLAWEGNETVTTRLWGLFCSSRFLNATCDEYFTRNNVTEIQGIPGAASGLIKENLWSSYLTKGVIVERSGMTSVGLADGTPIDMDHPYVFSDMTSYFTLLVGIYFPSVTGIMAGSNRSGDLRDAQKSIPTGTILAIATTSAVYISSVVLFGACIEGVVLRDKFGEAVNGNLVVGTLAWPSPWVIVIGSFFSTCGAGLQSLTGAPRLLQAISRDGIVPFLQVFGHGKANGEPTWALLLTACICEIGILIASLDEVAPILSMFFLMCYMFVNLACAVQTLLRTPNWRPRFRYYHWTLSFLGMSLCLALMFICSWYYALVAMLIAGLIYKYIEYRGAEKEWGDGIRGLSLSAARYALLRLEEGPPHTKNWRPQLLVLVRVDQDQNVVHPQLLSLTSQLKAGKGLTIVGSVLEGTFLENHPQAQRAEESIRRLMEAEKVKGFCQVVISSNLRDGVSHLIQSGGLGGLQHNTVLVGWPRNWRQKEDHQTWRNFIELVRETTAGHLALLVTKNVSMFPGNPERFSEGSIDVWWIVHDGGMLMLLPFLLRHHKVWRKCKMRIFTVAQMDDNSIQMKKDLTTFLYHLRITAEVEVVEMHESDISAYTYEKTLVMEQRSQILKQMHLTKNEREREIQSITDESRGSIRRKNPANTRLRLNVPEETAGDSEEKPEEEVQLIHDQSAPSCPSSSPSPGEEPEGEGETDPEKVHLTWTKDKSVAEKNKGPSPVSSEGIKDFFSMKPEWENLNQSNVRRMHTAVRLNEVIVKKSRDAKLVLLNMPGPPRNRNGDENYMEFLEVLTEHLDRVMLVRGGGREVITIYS
A number is an active result; – = inactive; · = no result given; [ ] = remark or other dose. Sampled rows, rich in hits. Any-hit rate of the full collection: about 5.8%.

SMILES | ROMK primary | 14-3-3 Bad inh | p47phox inh | RBBP9 inhibitor | WT yeast gro inh | Cl transport mod
O=C(Nc1ccccc1N1CCCCC1)c1ccc(N2C(=O)c3ccccc3C2=O)cc1 | · | – | – | – | – | –
O=C(Cc1csc(-c2ccccc2)n1)NCc1ccccc1F | – | – | – | – | – | –
COC(=O)CCC(=O)COc1ccc(OC)cc1C#N | – | – | – | – | 91 | –
Cc1ccc(N(C)S(=O)(=O)c2ccc(C)cc2)cc1 | · | – | – | – | – | ·
N#CC1=C(S)N(c2ccccc2)C2(CCCCC2)NC1=O | – | – | – | – | – | –
CN1CCc2nc(SCC(=O)Nc3ccc(F)cc3)c(C#N)cc2C1 | · | – | 37 | – | – | –
O=C(COC(=O)CCc1ccc(S(=O)(=O)N2CCOCC2)cc1)NCc1ccccc1 | – | – | – | – | – | –
CC(C)(O)CC[C@@H](O)[C@](C)(O)[C@H]1CC[C@@]2(O)C3=CC(=O)[C@@H]4C[C@@H](O)[C@@H](O)C[C@]4(C)C3CC[C@]12C (some centres undefined) | · | – | – | – | – | –
Cc1ccc(SCCNC(=S)Nc2ccccc2)cc1 | – | – | – | – | 74 | –
Cc1ccc(-c2oc3ccccc3c(=O)c2OCC(=O)O)cc1 | – | – | – | – | – | –
CCC(=O)Nc1cccc(C(=O)/C=C/c2ccccc2)c1 | · | – | – | – | – | –
O=C(CNC(=S)NC(=O)c1ccco1)c1ccccc1 | · | – | – | – | – | 5.5
Cc1ccc(C2CC2c2n[nH]c(=S)n2-c2ccc(C)cc2)cc1 (centres undefined) | – | – | – | – | – | 21
CCOc1ccc2nc(NC(=O)COC)sc2c1 | · | – | – | – | – | –
Cc1ccc2c(c1)c1ccc3c(c1n2C)C(=O)C=CC3=O | – | – | – | – | · | –
COc1cc(CNCCCCO)ccc1OCc1ccccc1F | – | – | – | – | – | –
O=C(O)CC/C(=N\Nc1ccc([N+](=O)[O-])cc1S(=O)(=O)N1CCOCC1)c1cccs1 | · | – | – | – | · | ·
COc1cc2[nH]c(=S)n(C3CC3)c(=O)c2cc1OC | – | – | – | – | – | –
O=C(COC(=O)c1ccc(S(=O)(=O)NCc2ccco2)cc1)NC1CCCCC1 | – | – | – | – | – | –
COc1ccc2c(Cl)c(C(=O)NN3CCN(C)CC3)sc2c1 | – | – | – | – | – | –
O=C(O)C1CCN(c2nc(-c3ccccc3)nc3c2oc2ccccc23)CC1 | – | – | – | – | – | -2.8
O=C(N/N=C1\CC2CC=CC12)c1ccccc1Cl (centres undefined) | – | – | – | – | – | –
FC(F)Oc1ccc(NC(=S)N2CCc3ccccc32)cc1 | · | – | – | – | – | –
O=C(Nc1nnc(SCc2ccc(F)cc2)s1)c1ccc2ncsc2c1 | – | 80 | – | – | – | –
Cc1ccc(-c2nc3cc(Br)cnc3nc2-c2ccc(C)cc2)cc1 | – | – | – | – | 77 | –
SMILES | ROMK primary | 14-3-3 Bad inh | p47phox inh | RBBP9 inhibitor | WT yeast gro inh | Cl transport mod
OC1(c2cccc(C(F)(F)F)c2)CCN(c2ncnc3c2[nH]c2ccccc23)CC1 | – | – | – | – | 85 | ·
CCC(=O)Nc1ccc(Br)c(Cl)c1 | – | – | – | – | 91 | –
CCc1nn(CC(=O)NCCN2CCN(C)CC2)c(=O)c2cc3occc3n12 | · | – | – | – | – | –
Cc1ccc(N2C(=O)c3n[nH]c(C)c3C2c2ccco2)cc1 (centres undefined) | – | – | 46 | – | – | –
CSc1ccccc1NC(=O)C(=O)c1c[nH]c2ccccc12 | – | – | · | – | – | –
CC(C)(C)C(O)(CC#CCN1CCCC1)c1ccccc1 (centres undefined) | – | – | – | – | – | –
CC(C)[C@H](NC(N)=O)C(=O)Nc1ccc(F)c(Cl)c1 | – | – | – | – | – | –
N#Cc1c(NC(=O)CSc2nc(N)cc(=O)[nH]2)sc2c1CCCC2 | – | – | – | – | – | –
CCNC(=O)c1ccc2c(c1)C1C3CCC(C3)C1C(c1ccccc1)N2 (centres undefined) | – | – | – | – | – | –
O=C(CCCOc1ccccc1)Nc1ccc(Cl)cn1 | – | – | – | – | – | –
CN(Cc1ccccc1)S(=O)(=O)c1ccc(C(=O)Nc2nnc(C3CC3)o2)cc1 | · | – | – | – | 74 | –
CCOC(=O)C1CCN(c2nc(-c3ccccc3)nc3c2oc2ccccc23)CC1 | – | 81 | – | – | – | ·
COc1cc(/C=C(/C#N)c2nc(-c3cc4ccccc4oc3=O)cs2)cc([N+](=O)[O-])c1O | – | 97 | – | – | · | ·
CCO[C@@H]1OC(C(=O)NCc2ccccc2)=C[C@H](c2csc3ccccc23)[C@H]1CCCO | · | – | – | – | – | -2.9
Cc1csc(NC(=O)CSc2nnc(-c3ccncc3)n2C)n1 | – | – | 41 | – | – | –
O=C(NNC(=O)c1cc(-c2ccccc2)nc2ccccc12)Nc1cccc(Cl)c1 | – | – | – | – | – | –
O=C(/C=C/c1ccc2c(c1)OCO2)c1ccc[nH]1 | – | – | 81 | – | – | –
NS(=O)(=O)c1ccc(N2N=C(c3ccccc3)CC2c2ccccc2)cc1 (centres undefined) | · | – | – | – | 72 | –
CCOc1ccccc1OCCCOc1ccc(C)cc1Br | – | – | – | – | 58 | –
CCOC(=O)c1[nH]c2ccc(Br)cc2c1NC(=O)CCN1CCCCC1 | · | – | – | – | – | ·
Cc1ccccc1NC(=S)NNC(=O)c1csc2c1CCC(C)C2 (centres undefined) | – | – | – | – | – | 94
OCCNCc1ccc(OCc2ccc(Cl)cc2Cl)cc1 | – | – | – | – | 75 | –
Cc1nnc(Nc2ccc3c(c2)OCO3)c2ccccc12 | – | 82[fluorescence artefact?] | – | – | – | ·
O=C(N/N=C/c1ccc2cccc(OCc3ccccc3)c2n1)c1ccc(Br)cc1 | – | – | – | – | – | 11
CCOC(=O)N1CCC(NC(=O)c2cc(-c3ccc(F)cc3)[nH]c2C)CC1 | – | – | – | – | 67 | ·
O=C(NC(=S)N(Cc1ccccc1)Cc1ccccc1)C1CCCCC1 | – | – | – | – | – | –
COc1ccc(C(=O)N/N=C/c2sc3ccccc3c2O)cc1 | -4.5 | – | – | – | – | –
CSc1ccc(CN2CCC(C(=O)NCc3ccc(C)cc3)CC2)cc1 | – | – | – | – | – | –
Cc1cc(S(=O)(=O)NCc2ccc(N3CCN(C)CC3)cc2)c(C)s1 | · | – | – | – | · | ·
Cc1ccc(O)c(C(=O)/C=C/c2ccc3c(c2)OCCCO3)c1 | · | – | – | – | 61 | –
